From ChEMBL document CHEMBL1773068, “Drug to genome to drug: discovery of new antiplasmodial compounds” (J Med Chem, 2011)
Activity calls are given as the source filed them. The calls are words filed in the database; no cut-off is given here.

How the values were obtained:
Plasmodium falciparum [1] = assay: Antiplasmodial activity against chloroquine-susceptible Plasmodium falciparum GHA strain infected in human erythrocytes after 72 hrs by spectrophotometry; format: functional, organism-based
Outline: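 P. falciparum cultured in human A+ erythrocytes in RPMI-1640 with 10% human serum, 37 °C, low oxygen (3% O2, 4% CO2, 93% N2). Infected red cell suspension (1% parasitemia, 2% hematocrit) incubated with compounds 72 h, then frozen. Growth read by Malstat method: NBT/PES added, 2 h in dark, absorbance at 655 nm. IC50 from duplicate determinations.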

MRC5 = assay: Cytotoxicity against human MRC5 SV2 cells after 72 hrs; format: cell-based; conditions: MRC5, 72 h
Outline: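 MRC-5 SV2 human fetal lung fibroblasts grown in MEM with L-glutamine, NaHCO3 and 5% FCS at 37 °C, 5% CO2. 10^4 cells/well seeded onto prediluted compounds, 72 h at 37 °C. Viability by resazurin added for 24 h, fluorescence at ex 530/em 590 nm. IC50 from duplicate determinations.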

Plasmodium falciparum [2] = assay: Inhibition of Plasmodium falciparum GHA strain PDE assessed as inhibition of cGMP hydrolysis at 20 uM after 6 hrs by time resolved fluorescence resonance energy transfer-based assay
Outline: (§1)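 Parasite lysate (2 μL, ~400 000 parasites) incubated with cGMP (150 nM) and inhibitor at 20 μM (4% DMSO final) for 6 h at 37 °C. Buffer: 50 mM Tris-HCl pH 7.4, 6 mM MgCl2, 1 mM MnCl2, 4 mM DTT. Residual cGMP measured by competitive HTRF (d2-labelled cGMP vs anti-cGMP cryptate), 665/620 nm ratio after 1 h at room temperature. Duplicates, each read twice.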

Plasmodium falciparum [3] = assay: Inhibition of Plasmodium falciparum GHA strain PDE assessed as inhibition of cAMP hydrolysis at 20 uM after 6 hrs by time resolved fluorescence resonance energy transfer-based assay
Outline: as §1, with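 “cAMP” for “cGMP”, “anti-cAMP” for “anti-cGMP”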

Row | Structure (SMILES) | IC50 (Plasmodium falciparum [1]; read-out: IC50) [µM] | IC50 (MRC5) [µM] | inhibition (Plasmodium falciparum [2]) | inhibition (Plasmodium falciparum [3]) | IC50 (Plasmodium falciparum [1]; read-out: pIC50 (converted)) [µM]
1 | CN1CC(=O)N2[C@H](c3ccc4c(c3)OCO4)c3[nH]c4ccccc4c3C[C@@H]2C1=O [TADALAFIL] | > 64 | > 64 |  |  | 
2 | O=C1[C@H]2Cc3c([nH]c4ccccc34)[C@@H](c3ccc4c(c3)OCO4)N2C(=O)CN1c1cccc(CN2CCNCC2)c1 | 10 | 8 |  |  | 
3 | O=C1[C@H]2Cc3c([nH]c4ccc(Br)cc34)[C@@H](c3ccc4c(c3)OCO4)N2C(=O)CN1[C@@H]1CCN(Cc2ccccc2)C1 (mixture of isomers) | 7 | 10 |  |  | 
4 | O=C1[C@H]2Cc3c([nH]c4ccccc34)[C@@H](c3ccc4c(c3)OCO4)N2C(=O)CN1c1ccccc1 | > 64 | > 64 |  |  | 
5 | CC(C)(C)OC(=O)N1CCN(Cc2cccc(N3CC(=O)N4[C@H](c5ccc6c(c5)OCO6)c5[nH]c6ccccc6c5C[C@@H]4C3=O)c2)CC1 | 23 | > 64 |  |  | 
6 | NCCCC[C@H]1NC(=O)[C@H]2Cc3c([nH]c4ccccc34)[C@@H](c3ccc4c(c3)OCO4)N2C1=O | 4 | > 64 |  |  | 
7 | O=C1N[C@@H](Cc2c[nH]c3ccccc23)C(=O)N2[C@H](c3ccc4c(c3)OCO4)c3[nH]c4ccccc4c3C[C@H]12 | 25 | 35 |  |  | 
8 | OCCN(CCO)c1nc(N2CCCCC2)c2nc(N(CCO)CCO)nc(N3CCCCC3)c2n1 [DIPYRIDAMOLE] | 64 |  | Active | Active | 
9 | O=C1[C@H]2Cc3c([nH]c4ncccc34)[C@@H](c3ccc4c(c3)OCO4)N2C(=O)CN1[C@@H]1CCN(Cc2ccccc2)C1 | 0.97 | 22 |  |  | 
10 | CN(CCN1CC(=O)N2[C@H](c3ccc4c(c3)OCO4)c3[nH]c4ccccc4c3C[C@@H]2C1=O)Cc1ccccc1 | 7 | > 64 |  |  | 
11 | NN1CC(=O)N2[C@H](c3ccc4c(c3)OCO4)c3[nH]c4ccccc4c3C[C@@H]2C1=O | > 64 | > 64 |  |  | 
12 | O=C1[C@H]2Cc3c([nH]c4ccccc34)[C@@H](c3ccc4c(c3)OCO4)N2C(=O)CN1c1ccsc1 | > 64 | > 64 |  |  | 
13 | O=C1[C@H]2Cc3c([nH]c4ccccc34)[C@@H](c3ccc4c(c3)OCO4)N2C(=O)CN1c1cccs1 | > 64 | > 64 |  |  | 
14 | O=C1[C@H]2Cc3c([nH]c4ccccc34)[C@@H](c3ccc4c(c3)OCO4)N2C(=O)CN1CCc1ccc(O)cc1 | 16 | > 64 |  |  | 
15 | Cn1c2c(c3ccccc31)C[C@@H]1C(=O)N([C@@H]3CCN(Cc4ccccc4)C3)CC(=O)N1[C@@H]2c1ccc2c(c1)OCO2 | 9 | > 64 |  |  | 
16 | CC(C)(C)OC(=O)N1CCN(c2ccc(N3CC(=O)N4[C@H](c5ccc6c(c5)OCO6)c5[nH]c6ccccc6c5C[C@@H]4C3=O)cc2)CC1 | > 64 | > 64 |  |  | 
17 | O=C1[C@H]2Cc3c([nH]c4ccccc34)[C@@H](c3ccc4c(c3)OCO4)N2C(=O)CN1c1cccc(Cl)c1 | > 64 | > 64 |  |  | 
18 | CCCOc1ccccc1-c1nc2[nH]nnc2c(=O)[nH]1 [ZAPRINAST] | 35 |  | Active | Active | 
19 | O=C1[C@H]2Cc3c([nH]c4ccccc34)[C@@H](c3ccc4c(c3)OCO4)N2C(=O)CN1c1cncnc1 | 56 | > 64 |  |  | 
20 | Cc1cccc(N2CC(=O)N3[C@H](c4ccc5c(c4)OCO5)c4[nH]c5ccccc5c4C[C@@H]3C2=O)c1 | > 64 | > 64 |  |  | 
21 | O=C1NCC(=O)N2[C@H](c3ccc4c(c3)OCO4)c3[nH]c4ccccc4c3C[C@H]12 [NORTADALAFIL] | > 64 | > 64 |  |  | 
22 | O=C1[C@H]2Cc3c([nH]c4ccccc34)[C@H](c3ccc4c(c3)OCO4)N2C(=O)CN1[C@@H]1CCN(Cc2ccccc2)C1 | 50 | > 64 |  |  | 

Row | Structure (SMILES) | IC50 (Plasmodium falciparum [1]; read-out: IC50) [µM] | IC50 (MRC5) [µM] | inhibition (Plasmodium falciparum [2]) | inhibition (Plasmodium falciparum [3]) | IC50 (Plasmodium falciparum [1]; read-out: pIC50 (converted)) [µM]
23 | O=C1[C@H]2Cc3c([nH]c4ccccc34)[C@@H](c3ccc4c(c3)OCO4)N2C(=O)CN1C1CCNCC1 | 32 | > 64 |  |  | 
24 | O=C1[C@H]2Cc3c([nH]c4ccc(F)cc34)[C@@H](c3ccc4c(c3)OCO4)N2C(=O)CN1[C@@H]1CCN(Cc2ccccc2)C1 (mixture of isomers) | 1.7 | 17.8 |  |  | 
25 | CCCCc1ccc(N2CC(=O)N3[C@H](c4ccc5c(c4)OCO5)c4[nH]c5ccccc5c4C[C@@H]3C2=O)cc1 | > 64 | > 64 |  |  | 
26 | CCCCN1CC(=O)N2[C@H](c3ccc4c(c3)OCO4)c3[nH]c4ccccc4c3C[C@@H]2C1=O | > 64 | > 64 |  |  | 
27 | O=C1N[C@@H](COCc2ccccc2)C(=O)N2[C@H](c3ccc4c(c3)OCO4)c3[nH]c4ccccc4c3C[C@H]12 | > 64 | > 64 |  |  | 
28 | CC(C)(C)OC(=O)CC[C@@H]1NC(=O)[C@H]2Cc3c([nH]c4ccccc34)[C@@H](c3ccc4c(c3)OCO4)N2C1=O | 60 | > 64 |  |  | 
29 | O=C1[C@H]2Cc3c([nH]c4ccccc34)[C@@H](c3ccc4c(c3)OCO4)N2C(=O)CN1Cc1ccc(N2CCOCC2)cc1 | 9 | > 64 |  |  | 
30 | O=C1[C@H]2Cc3c([nH]c4ccccc34)[C@@H](c3ccc4c(c3)OCO4)N2C(=O)CN1C1CCN(Cc2ccccc2)CC1 | 1 | 7 | 60% | Active | 
31 | O=C1[C@H]2Cc3c([nH]c4ccccc34)[C@@H](c3ccc4c(c3)OCO4)N2C(=O)CN1c1ccc(CN2CCOCC2)cc1 | 19 | > 64 |  |  | 
32 | O=C1[C@H]2Cc3c([nH]c4ccccc34)[C@@H](c3ccc4c(c3)OCO4)N2C(=O)CN1[C@H]1CCN(Cc2ccccc2)C1 | 10 | > 64 |  |  | 
33 | O=C1[C@H]2Cc3c([nH]c4ccccc34)[C@@H](c3ccc4c(c3)OCO4)N2C(=O)CN1[C@@H]1CCNC1 | 12 | > 64 |  |  | 
34 | O=C1[C@H]2Cc3c([nH]c4ccccc34)[C@@H](c3ccc4c(c3)OCO4)N2C(=O)CN1c1ccc(N2CCNCC2)cc1 | 7 | 8 |  |  | 
35 | O=C1[C@H]2Cc3c([nH]c4ccccc34)[C@@H](c3ccc4c(c3)OCO4)N2C(=O)CN1CCN1CCOCC1 | 22 | > 64 |  |  | 
36 | O=C1[C@H]2Cc3c([nH]c4ccccc34)[C@@H](c3ccc4c(c3)OCO4)N2C(=O)CN1CCCn1ccnc1 | 9 | > 64 |  |  | 
37 | O=C1[C@H]2Cc3c([nH]c4ccccc34)[C@@H](c3ccc4c(c3)OCO4)N2C(=O)CN1[C@@H]1CCN(Cc2ccccc2)C1 | 0.5 | 10 | 60% | Active | 0.501
38 | O=C1[C@H]2Cc3c([nH]c4ccccc34)[C@@H](c3ccc4c(c3)OCO4)N2C(=O)CN1c1ccc(C(F)(F)F)cc1 | > 64 | > 64 |  |  | 
39 | O=C1[C@H]2Cc3c([nH]c4ccccc34)[C@@H](c3ccc4c(c3)OCO4)N2C(=O)CN1c1ccc(Cl)cc1 | 60 | > 64 |  |  | 
40 | O=C1[C@H]2Cc3c([nH]c4cc(F)ccc34)[C@@H](c3ccc4c(c3)OCO4)N2C(=O)CN1[C@@H]1CCN(Cc2ccccc2)C1 (mixture of isomers) | 1.26 | 16 |  |  | 
41 | Cn1ccnc1CN1CCC(N2CC(=O)N3[C@H](c4ccc5c(c4)OCO5)c4[nH]c5ccccc5c4C[C@@H]3C2=O)CC1 | 4 | 62 |  |  | 
42 | CN(CCCN1CC(=O)N2[C@H](c3ccc4c(c3)OCO4)c3[nH]c4ccccc4c3C[C@@H]2C1=O)Cc1ccccc1 | 8 | 8 |  |  | 
43 | COc1ccc(N2CC(=O)N3[C@H](c4ccc5c(c4)OCO5)c4[nH]c5ccccc5c4C[C@@H]3C2=O)cc1 | > 64 | > 64 |  |  | 
44 | O=C1[C@H]2Cc3c([nH]c4ccccc34)[C@@H](c3ccc4c(c3)OCO4)N2C(=O)CN1c1cccnc1 | 22 | > 64 |  |  | 
